Source: PubChem
CHOP inhibitor: inhibitors of CHOP induction in ER stress response; AID 2732; CHO-K1 CHOP-promoter luciferase, tunicamycin-induced, 15-18 h; 220,000 tested, 3.8% active; inhibition, % at 10 µM;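 active = compounds that reduced the stress-induced luciferase reporter signal by more than about 70% of percent inhibition, limit read from the data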;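 note: 0% = tunicamycin plus vehicle and 100% = wells without tunicamycin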
TMEM16A inh: inhibitors of mouse TMEM16A calcium-activated chloride channel | HEK293 TMEM16A/YFP iodide influx fluorescence, ionomycin | normalized B-score (activity score, 25-100; higher = stronger inhibition) at 10 µM | 310,000 tested, 1.2% active | AID 588511;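 active = ratio plate-corrected score three or more library SD toward inhibition, starting fluorescence score within five deviations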;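 note: score derived from kinetic fluorescence span divided by baseline fluorescence per well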
XBP1 UPR activ: activators of adaptive arm of unfolded protein response (XBP1). 330,000 tested, 0.33% active. activation, % at 20 µM. CHO-XBP1 luciferase reporter, IRE1-XBP1 UPR activation, luminescence; percent of tunicamycin response, DMSO as zero. AID 463104;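 active = versus positive control, 20 µM dose yields 30% or more activation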;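 note: 100% = tunicamycin at 10 µg/mL and 0% = DMSO only wells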
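assay system = CHO-XBP1 luciferase reporter cells | amount = 1000 cells/well | buffer or medium = F12 plus 10% FBS | compound dosing = single point, 20 µM final compound, 1% DMSO | incubation = 16-18 h cell attachment at 37 °C, then 6 h compound exposure | detection = Steady-Glo luminescence read | controls = tunicamycin 10 µg/mL and vehicle-only wells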
Hep lipid drop: modulators of hepatic lipid droplet formation; AML12 mouse hepatocytes, oleate lipid droplets, BODIPY imaging; inhibition, % at 6.5 µM; 240,000 tested, 0.4% active; AID 1656;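 active = lipid droplet intensity inhibited by at least 50%, with more than 500 cells counted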
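material = mouse AML12 hepatocyte cell line, fixed after treatment | also added = 100 µM oleic acid challenge | doses = compound at 6.5 µM only | schedule = overnight exposure | technique = Image-based BODIPY and DAPI two-channel analysis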
CHOP UPR activ: apoptotic UPR (CHOP) activation; CHO-CHOP luciferase reporter, luminescence; percent of tunicamycin response over DMSO baseline; AID 449763; activation, % at 10 µM; 330,000 tested, 0.34% active;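 active = at 10 µM dose, activation of 40% or more, normalized to positive control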;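 note: 100% = tunicamycin at 10 µg/mL and 0% = DMSO alone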
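Material: CHO-CHOP cells, stable luciferase reporter of PERK-eIF2a-CHOP signalling; quantity: 500 reporter cells seeded per well; buffer or medium: F12 medium containing 10% fetal bovine serum; compound: one dose, 10 µM in 0.5% DMSO; incubation: 6 h compound treatment, 37 °C; measured by: Steady-Glo luciferase luminescence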
TMEM16A act: activators or potentiators of mouse TMEM16A chloride channel | 340,000 tested, 0.3% active | Q8BHY3 | B-score at 10 µM | HEK293 TMEM16A/YFP-H148Q/I152L, iodide quench fluorescence; stronger effect = lower value;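 active = fluorescence-ratio B-score plate-corrected deviation score at least 3 library SD below zero, with starting fluorescence score within 5 deviations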;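 note: channel opened by trigger with iodide after compound preincubation; score built on the fluorescence ratio of max minus min over baseline; more negative score means more quench and so TMEM16A activation or potentiation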
* marks the source's active call; other numbers are inactive results; i = inactive; . = not tested or not shown. Sampled rows, rich in hits. Any-hit rate of the full collection: about 4.2%.

SMILES	CHOP inhibitor	TMEM16A inh	XBP1 UPR activ	Hep lipid drop	CHOP UPR activ	TMEM16A act
Cc1ccc(N/C(N)=N/c2nc(CSc3nnc(N)s3)cc(=O)[nH]2)cc1	6	i	-1	.	-2	i
COc1ccc(NC(=O)Cn2nnc(C(=O)NCc3ccccc3OC)c2N)cc1Cl	72*	i	3	12	0	i
Cc1ccc(S(=O)(=O)N(C)CC(=O)N2CCCCCC2)cc1	.	i	-2	-14	1	i
Cn1c2ccccc2c2ccc3c(c21)C(=O)C=CC3=O	.	.	.	.	.	i
CSCCC(NS(=O)(=O)c1ccccc1)C(=O)OCc1cc(=O)oc2cc(O)ccc12 (centres undefined)	.	i	-1	.	1	i
C/C=C1\C(=O)CC2C3CCC4=CC(=O)CC[C@]4(C)C3CC[C@]12C (some centres undefined)	12	.	.	.	.	.
Cc1ccsc1/C=N/Nc1cccc(C(=O)O)c1	89*	i	-9	10	-10	i
O=C(COc1ccc2ccccc2c1)Nc1ccc2c3c(cccc13)CC2	92*	i	0	-18	-1	i
CC(C)(C)NC(=O)NC(=O)CSc1nnc(COc2ccccc2Cl)o1	40	100*	-3	4	-1	i
COc1ccc(-c2nn(-c3ccccc3)cc2C(=O)OCC(=O)c2ccc(C)c([N+](=O)[O-])c2)cc1	87*	i	3	9	13	i
CC(=O)Nc1ccc(NC(=S)NC(=O)/C=C/c2ccc(Cl)cc2)cc1	-10	i	-3	20	-2	i
Cc1cc(Cl)ccc1OCC(=O)NC(=S)Nc1ccccc1N1CCOCC1	45	i	3	1	-1	i
CCCCn1c(NC(=O)c2ccc(F)cc2)c(C#N)c2nc3ccccc3nc21	.	100*	96*	.	2	.
Cc1cccc(NC(=S)NC(=O)CCc2ccccc2)c1C	75*	i	-1	8	4	i
O=C(COC(=O)c1ccccc1NS(=O)(=O)c1ccc(Cl)cc1)NCc1ccccc1	20	100*	-1	6	0	i
O=C(CO/N=C/c1ccc(Cl)cc1Cl)NNC(=O)c1cccc(Cl)c1	74*	i	-1	-23	2	i
CCOCCN1CCN(C(=O)CN2CCCC2=O)CC1	19	i	-2	4	0	i
CN(CC(=O)Nc1ccccc1N1CCOCC1)S(=O)(=O)c1ccc(F)cc1	15	25*	-4	.	3	i
O=c1c2cccnc2[nH]c(=S)n1CCCN1CCN(c2ccccc2F)CC1	89*	i	2	.	-2	i
CCOC(=O)C1CCN(C(=O)C2CCCN(S(=O)(=O)c3ccc(OCC)c(Cl)c3)C2)CC1 (centres undefined)	.	i	-3	.	1	i
Cc1ccc(NC(=O)CSc2nn(-c3ccc(Cl)cc3)c(=S)s2)cc1S(=O)(=O)N(C)C	46	100*	-3	-34	-3	i
CC(C)(C)c1ccc(/C=N/NC(=S)NCc2ccccc2)cc1	65	i	2	2	1	i
Nn1c(SCc2ccccc2)nc2ccccc21	.	i	-2	0	6	i
CN1CCN(Cc2nc3ccccc3c(=O)n2Cc2nc(-c3ccc4ccccc4c3)cs2)CC1	88*	i	.	-32	.	i
CC(C)c1nc(SCC(=O)c2ccc(F)cc2)c2ccccc2n1	84*	i	6	-1	-1	i
SMILES	CHOP inhibitor	TMEM16A inh	XBP1 UPR activ	Hep lipid drop	CHOP UPR activ	TMEM16A act
C=CCNC(=S)NNc1nc2c(c(=O)[nH]1)C1(CCCCC1)Cc1ccccc1-2	93*	i	3	8	1	i
O=C(Nc1ccc(S(=O)(=O)Nc2ncccn2)cc1)c1ccc(Br)s1	16	i	-1	5	1	i
COc1ccc(C(CNC(=O)c2oc3ccc(Br)cc3c2C)N2CCCCC2)cc1 (centres undefined)	78*	i	2	-3	1	i
CCN(CC)c1nc(Nc2ccccc2)nc(Oc2ccc(=O)n(C)n2)n1	71*	i	4	.	1	i
CSc1nc(Cl)c(C#N)c(-c2ccc(C)cc2)n1	43	i	-2	.	1	i
O=C(C(=Cc1ccccc1)CN1CCCCC1)c1ccccc1	.	.	.	.	.	i
COc1ccccc1OCc1nnc(SCC(=O)c2cc(Cl)ccc2OC)o1	6	100*	0	.	0	i
O=C(O)COc1ccccc1/C=N/NC(=O)C(O)c1ccccc1 (centres undefined)	.	i	-3	20	3	i
COc1ccccc1N1CCN(C(=O)c2oc3cc(C)cc(C)c3c2C)CC1	62	25*	-3	-14	-2	i
O=C(COC(=O)c1ccccn1)Nc1ccc(S(=O)(=O)N2CCOCC2)cc1	30	25*	4	3	-2	i
CCc1nn(CC(=O)NCCCN2CCc3ccccc3C2)c(=O)c2cc3sccc3n12	56	100*	4	-6	1	i
COc1ccccc1CN(C)C(=O)CN1C(=O)c2ccccc2C1=O	.	i	-5	-1	-1	i
CCOC(=O)c1nn(-c2ccccc2)c(C#N)c1NC(=O)c1nn(CC)cc1Br	49	i	12	-24	0	i
O=C1OC[C@H](Cc2ccc3c(c2)OCO3)/C1=C\c1ccc2c(c1)OCO2	.	25*	-2	.	3	i
CCN(CC)S(=O)(=O)c1ccc(NC(=O)CSc2nnc(-c3ccc(F)cc3)o2)cc1	94*	i	-1	3	0	i
O=c1c2c(-c3ccccc3)csc2ncn1/N=C/c1cccc([N+](=O)[O-])c1O	7	25*	3	0	0	i
COc1ccc(NC(=O)COC(=O)c2ccco2)c([N+](=O)[O-])c1	-1	i	-1	13	3	i
CCN(CC)CCNCc1ccc(-c2ccc(Cl)cc2)o1	82*	i	1	.	-3	i
CN1CCN(S(=O)(=O)c2ccc(CNC(=O)c3ccccc3)s2)CC1	.	i	-1	-10	-1	i
Cc1ccc(-n2c(CCc3ccccc3)nnc2SCC(=O)NCc2ccccc2)cc1C	85*	i	-2	1	3	i
CCCN1Cc2cc(OC)ccc2-c2ccccc2S1(=O)=O	.	.	1	.	2	.
Clc1ccc(CCNc2ncnc3c2nnn3Cc2ccccc2)cc1	.	i	-7	-10	3	i
